Experimental data reported in ChEMBL document CHEMBL4715736, “Identification of anticancer agents based on the thieno[2,3-b]pyridine and 1H-pyrazole molecular scaffolds” (2016).

Legend:
Type in all cases: functional
Conditions in all cases: read-out: Activity
ACHN = assay: Growth inhibition of human ACHN cells assessed as cell growth at 10 uM incubated for 48 hrs by sulforhodamine B assay relative to control
How it was run: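 NCI Developmental Therapeutics Program NCI60 human tumour cell line panel, one-dose primary screen with every compound at 10 µM. Growth is expressed as % of untreated control cells (100%).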

HOP-62 = assay: Growth inhibition of human HOP-62 cells assessed as cell growth at 10 uM incubated for 48 hrs by sulforhodamine B assay relative to control
How it was run: (§1)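 Submitted to the NCI Developmental Therapeutics Program for the NCI60 human tumour cell line panel. First screen at a single 10 µM concentration. Read-out is growth relative to untreated control cells set at 100%.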

A549 = assay: Growth inhibition of human A549/ATCC cells assessed as cell growth at 10 uM incubated for 48 hrs by sulforhodamine B assay relative to control
How it was run: (§2)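 NCI Developmental Therapeutics Program NCI60 panel. Compounds that were active in the 10 µM one-dose screen went on to dose–response testing. Growth at each concentration is expressed relative to untreated control (100%). GI50 (concentration giving 50% of maximal inhibition of proliferation) and TGI (concentration giving total growth inhibition) were derived from the curves.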

M14 = assay: Growth inhibition of human M14 cells assessed as cell growth at 10 uM incubated for 48 hrs by sulforhodamine B assay relative to control; how it was run: as §1
SF-295 = assay: Growth inhibition of human SF-295 cells assessed as cell growth at 10 uM incubated for 48 hrs by sulforhodamine B assay relative to control
How it was run: (§3)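 Run by the NCI Developmental Therapeutics Program as part of its 60-line human tumour panel. Each compound tested at a single 10 µM dose. Growth expressed as % relative to untreated control cells (100%).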

NCI-H23 = assay: Growth inhibition of human NCI-H23 cells assessed as cell growth at 10 uM incubated for 48 hrs by sulforhodamine B assay relative to control; how it was run: as §1
U-251 = assay: Growth inhibition of human U-251 cells assessed as cell growth at 10 uM incubated for 48 hrs by sulforhodamine B assay relative to control; how it was run: as §3
HL-60(TB) = assay: Growth inhibition of human HL-60(TB) cells assessed as cell growth at 10 uM incubated for 48 hrs by sulforhodamine B assay relative to control
How it was run: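 Screened by the NCI Developmental Therapeutics Program on its panel of 60 human tumour cell lines. Compounds were first tested at a single 10 µM dose, and compounds active there went to dose-response curves. Growth is expressed relative to untreated control (100%). GI50 (50% of maximal proliferation inhibition) and TGI (total growth inhibition) were derived from the dose-response data.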

DU-145 = assay: Growth inhibition of human DU-145 cells assessed as cell growth at 10 uM incubated for 48 hrs by sulforhodamine B assay relative to control; how it was run: as §2
HCT-116 = assay: Growth inhibition of human HCT-116 cells assessed as cell growth at 10 uM incubated for 48 hrs by sulforhodamine B assay relative to control; how it was run: as §1
SK-MEL-28 = assay: Growth inhibition of human SK-MEL-28 cells assessed as cell growth at 10 uM incubated for 48 hrs by sulforhodamine B assay relative to control; how it was run: as §3
KM12 = assay: Growth inhibition of human KM12 cells assessed as cell growth at 10 uM incubated for 48 hrs by sulforhodamine B assay relative to control; how it was run: as §1
786-0 = assay: Growth inhibition of human 786-0 cells assessed as cell growth at 10 uM incubated for 48 hrs by sulforhodamine B assay relative to control; how it was run: as §2
MDA-MB-468 = assay: Growth inhibition of human MDA-MB-468 cells assessed as cell growth at 10 uM incubated for 48 hrs by sulforhodamine B assay relative to control; how it was run: as §1
CAKI-1 = assay: Growth inhibition of human CAKI-1 cells assessed as cell growth at 10 uM incubated for 48 hrs by sulforhodamine B assay relative to control; how it was run: as §2
HCC 2998 = assay: Growth inhibition of human HCC 2998 cells assessed as cell growth at 10 uM incubated for 48 hrs by sulforhodamine B assay relative to control; how it was run: as §2
SR = assay: Growth inhibition of human SR cells assessed as cell growth at 10 uM incubated for 48 hrs by sulforhodamine B assay relative to control; how it was run: as §3
SK-MEL-2 = assay: Growth inhibition of human SK-MEL-2 cells assessed as cell growth at 10 uM incubated for 48 hrs by sulforhodamine B assay relative to control; how it was run: as §3
TK-10 = assay: Growth inhibition of human TK-10 cells assessed as cell growth at 10 uM incubated for 48 hrs by sulforhodamine B assay relative to control; how it was run: as §3
NCI-H522 = assay: Growth inhibition of human NCI-H522 cells assessed as cell growth at 10 uM incubated for 48 hrs by sulforhodamine B assay relative to control; how it was run: as §1

| SMILES | growth at 10 µM (ACHN) | growth at 10 µM (HOP-62) | growth at 10 µM (A549) | growth at 10 µM (M14) | growth at 10 µM (SF-295) | growth at 10 µM (NCI-H23) | growth at 10 µM (U-251) | growth at 10 µM (HL-60(TB)) | growth at 10 µM (DU-145) | growth at 10 µM (HCT-116) | growth at 10 µM (SK-MEL-28) | growth at 10 µM (KM12) | growth at 10 µM (786-0) | growth at 10 µM (MDA-MB-468) | growth at 10 µM (CAKI-1) | growth at 10 µM (HCC 2998) | growth at 10 µM (SR) | growth at 10 µM (SK-MEL-2) | growth at 10 µM (TK-10) | growth at 10 µM (NCI-H522) |
| --- | --- | --- | --- | --- | --- | --- | --- | --- | --- | --- | --- | --- | --- | --- | --- | --- | --- | --- | --- | --- |
| COc1ccc(S(=O)(=O)n2ccc(-c3ccc(OC(C)C)cc3)n2)cc1 | 95.8% | 126% | 86% | 84.5% | 90% | 83.8% | 95.3% | 90.3% | 94.3% | 79% | 95.3% | 92% | 81.1% | 68.7% | 66% | 103% | 75.7% |  |  |  |
| CC1(C)CCc2cc(-c3ccn(S(=O)(=O)c4ccccc4)n3)ccc2O1 | 90.1% | 108% | 77.6% | 61% | 81.4% | 75.5% | 72.3% | 89.4% | 85.6% | 62.7% | 97.2% | 71.5% | 74.5% | 54.6% | 62.9% | 83.2% | 56.7% |  |  |  |
| COc1ccc(-c2ccn(S(=O)(=O)c3ccc(C)cc3)n2)cc1 | 91.6% | 108% | 79.7% | 90% | 78.5% | 67.9% | 81.9% | 114% | 93.7% | 73.5% | 103% | 89.7% | 83% | 46.1% | 69.5% | 86.9% | 79.2% |  |  |  |
| CC1(C)CCc2cc(-c3ccn(S(=O)(=O)c4ccc(Cl)cc4Cl)n3)ccc2O1 | 103% | 105% | 83.7% | 85.9% | 94.4% | 98.1% | 87.9% | 102% | 96.9% | 73.6% | 102% | 92.9% | 79% | 81.5% | 83.8% | 99.1% | 77.9% | 79.7% | 68.7% | 60.4% |
| Cc1cc(C)cc(S(=O)(=O)n2ccc(-c3ccc4c(c3)CCC(C)(C)O4)n2)c1 | 92.8% | 116% | 80.8% | 82.7% | 85% | 73.6% | 85.6% | 99.8% | 89.8% | 77.8% | 102% | 82.7% | 82.8% | 54.6% | 72.5% | 88.2% | 76.5% |  |  |  |
| COc1ccc(-c2ccn(S(=O)(=O)c3ccc(OC)cc3)n2)cc1 | 90.6% | 101% | 88.3% | 74% | 72.7% | 79.8% | 86.6% | 99.4% | 93.9% | 60.3% | 99.2% | 88.4% | 80.2% | 59.3% | 66.2% | 88.1% | 57.8% |  |  |  |
